Compound activity (PubChem)
An excerpt weighted towards active compounds, which were near 2.5% of everything screened.
PAX8 reporter = PAX8 transcriptional activity inhibition. RMG-I TPO-luciferase reporter, SteadyGlo, 24 h. inhibition, % at 12.6 µM. 1.2% of 360,000 active. AID 652154;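 active = mean replicate inhibition at least 60% with every replicate also reaching 60%; inconclusive = only one of the two criteria is met; inactive = mean below 60% and not all replicates reaching 60%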;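 also: luciferase light reporting Pax8 driven TPO promoter activity; plate controls were median of neutral control wells for no effect and mitoxantrone controls for full effect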
MLL AF4-AF9 inh = MLL-AF4/AF9 protein interaction inhibition; inhibition, % at 10 µM; 0.47% of 350,000 active; P42568; AlphaScreen, biotin-AF4 peptide binding to FLAG-AF9; AID 651704;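 active = every replicate reaching a set inhibition limit, whatever the replicate mean, cut at about 25% in these data; inconclusive = mean inhibition reaches that limit but some replicates miss it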;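 also: 0% = plate neutral control median and 100% = total signal loss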
Target sequence (P42568 whole entry, looked up): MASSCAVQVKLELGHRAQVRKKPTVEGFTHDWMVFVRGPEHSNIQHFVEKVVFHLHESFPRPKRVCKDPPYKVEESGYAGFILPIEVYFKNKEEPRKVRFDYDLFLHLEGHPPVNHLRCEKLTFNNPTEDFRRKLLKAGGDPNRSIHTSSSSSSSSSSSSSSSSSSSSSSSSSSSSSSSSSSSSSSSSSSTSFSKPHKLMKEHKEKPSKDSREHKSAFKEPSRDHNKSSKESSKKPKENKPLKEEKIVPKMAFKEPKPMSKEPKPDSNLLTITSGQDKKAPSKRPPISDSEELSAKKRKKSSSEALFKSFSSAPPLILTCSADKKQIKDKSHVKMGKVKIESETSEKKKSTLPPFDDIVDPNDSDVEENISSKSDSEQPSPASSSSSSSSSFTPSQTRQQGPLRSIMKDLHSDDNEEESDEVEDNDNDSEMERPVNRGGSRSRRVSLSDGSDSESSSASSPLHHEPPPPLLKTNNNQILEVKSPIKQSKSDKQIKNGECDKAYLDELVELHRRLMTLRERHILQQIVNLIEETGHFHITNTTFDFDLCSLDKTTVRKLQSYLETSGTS
Glyco luc inh = blocks N-linked glycosylation in D54 reporter cells; D54 ERlucT glycosylation luciferase reporter, 24 h; percent of 100 nM tunicamycin response; reporter increase, % at 12.5 µM; 0.23% of 360,000 active;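 active = mean luciferase reporter signal, scaled so untreated is 0 and the glycosylation-blocking control 100, at or above a set limit in every replicate; inconclusive = mean reaches the limit but not every replicate does; inactive = mean below the limit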;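 also: luciferase carries N-glycosylation sites so blocking glycosylation raises the light; 0% = median of neutral control wells and 100% = median of 100 nM tunicamycin wells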
FN deposition inh = fibronectin deposition inhibition; AH1F fibroblasts, Alexa488-fibronectin deposition fluorescence, overnight; inhibition, % at 12.6 µM; 0.086% of 350,000 active; AID 743247;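 active = mean inhibition across replicates of 30% or more, regardless of how many single replicates reach that level; inconclusive = mean under 30% yet at least half of replicates reach 30%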;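 also: positive control wells lacked labelled fibronectin entirely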
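material = AH1F fibroblast monolayer depositing Alexa488-labelled fibronectin into matrix | amount = 10000 AH1F cells/well | buffer or medium = DMEM plus 2% serum, read in PBS | incubation = 1 h cell adhesion before compound, then overnight fibronectin incubation | detection = fluorescence at 485 nm excitation, 525 nm emission | evaluation = percent inhibition as loss of matrix-bound fibronectin fluorescence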
HIV Env fusion = blocks HIV Env-driven cell-cell fusion. HeLa-JRFL Env/CEM21 cell fusion, luciferase. inhibition, % at 12.3 µM. 1.1% of 360,000 active. AID 651610;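 active = mean replicate inhibition score of at least 50 and every replicate individually at or above 50; inconclusive = only one of the two criteria met; inactive = mean below 50 and not all replicates reaching 50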;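 also: 0% = plate neutral controls and 100% = maraviroc near 300 nM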
EWS-Fli block = inhibitors of EWS/Fli oncoprotein transcriptional activity. 0.67% of 350,000 active. inhibition, % at 12.6 µM. AID 651661. A673 NR0B1-luciferase reporter, viability-normalised;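 active = mean inhibition of at least 50% after viability correction, with every replicate also passing that limit; inconclusive = mean reaches 50% but only one of two replicates passes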;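 also: firefly luciferase signal divided by Alamar Blue viability fluorescence both relative to DMSO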
Active calls of the source: *; i = inactive; ? = inconclusive; · = no result given; [ ] = remark or other dose.

SMILES	PAX8 reporter	MLL AF4-AF9 inh	Glyco luc inh	FN deposition inh	HIV Env fusion	EWS-Fli block
O=C(Nc1ccc(Cl)cc1)Nc1ccc(N2CCCC2)c(S(=O)(=O)Nc2ccccc2Cl)c1	101*	·	-11	-2	32	·
CO[C@@H]1CN(C)C(=O)c2ccc(NS(=O)(=O)c3ccccc3C)cc2OC[C@@H](C)N(C)C[C@H]1C	-6	-1	·	·	-4[16.7 µM]	3
N#C[C@H]1[C@H](c2ccc(-c3ccccc3F)cc2)[C@@H](CO)N1C(=O)C1CC1	-4	-1	·	5	-5[16.7 µM]	3
COCCCNC(=O)c1sc2ncnc(N3CCc4ccccc4C3)c2c1C	·	·	9	4	78*	·
C[C@H]1CCCCO[C@H](CN(C)Cc2ccc(C(=O)O)cc2)[C@@H](C)CN([C@@H](C)CO)C(=O)c2cc(NS(=O)(=O)c3ccc(Cl)cc3)ccc2O1	-9	-2	·	1	-11[16.7 µM]	2
COc1cccc(C(=O)Nc2nnc(-c3cccs3)o2)c1	-46	45*	1	3	-5	-17
COc1ccc(Nc2nc(C)cc(C)c2C(N)=O)cc1	·	·	4	·	·	·
COc1ccc2c(c1)[C@]1(C(=O)N2C)C2=C(CCCC2=O)Oc2cc(C)oc(=O)c21	6	-1	·	4	65*	-4
CN1C(=O)c2cc(NC(=O)C3CC3)ccc2OC[C@H]2O[C@H](CC(=O)NC3CCC3)CC[C@H]21	16	-2	·	-7	·	-1
O=[N+]([O-])c1cc(S(=O)(=O)C(F)(F)F)ccc1Sc1nc2ccccc2[nH]1	·	·	68*	·	·	·
CCOC(=O)C1=CN(Cc2cccc(-c3cccnc3)c2)S(=O)(=O)N(CC)C1C (stereo not given)	-14	-1	-7	4	-18	-23
COc1ccc(S(=O)(=O)Nc2cccc3c2O[C@@H](CN(C)C)[C@@H](C)CN([C@@H](C)CO)C3=O)cc1	-7	-2	·	·	·	4
Cc1cc(C)c(C)c(S(=O)(=O)N2CCC(C(=O)Nc3ccc(S(=O)(=O)N4CCOCC4)cc3)CC2)c1C	29	-1	-4	·	57*	34
CCCC(=O)N1CCC2(CC1)CN(Cc1nccs1)[C@@H](CO)c1[nH]c3cc(OC)ccc3c12	14	-1	·	·	·	-1
C[C@H]1CCCCO[C@@H](CN(C)Cc2ccc(C(F)(F)F)cc2)[C@@H](C)CN([C@@H](C)CO)C(=O)c2cc(NC(=O)Nc3cccc4ccccc34)ccc2O1	-5	·	·	-18	61*[16.7 µM]	-9
Cc1ccc2c(c1)C(=O)CCN2	·	0	2	·	·	1
COc1ccc(NC(=O)N2CCCCN3[C@H](CO)[C@@H](c4ccc(C5=CCCC5)cc4)[C@H]3C2)cc1	-22	12	·	·	·	-15
CN(CCCC(=O)Nc1ccncc1)S(=O)(=O)c1ccc(Cl)cc1	17	·	-6	-10	66*	·
CO[C@H]1CN(C)C(=O)c2ccc(NC(=O)C3CCC3)cc2OC[C@H](C)N(C(=O)CN(C)C)C[C@@H]1C	1	3	·	·	·	·
CCN(Cc1ccccc1)C(=O)c1cc(S(=O)(=O)N2CCOCC2)ccc1N1CCCC1	-7	0	0	3	-6	1
Cc1onc(-c2ccccc2)c1C(=O)OCCOc1cccc(Cl)c1	27	-1	12	·	75*	·
C[C@H](CO)N1C[C@H](C)[C@@H](CN(C)CC2CCCCC2)Oc2ccc(NC(=O)Nc3ccc4c(c3)OCO4)cc2CC1=O	90*	26*	·	·	25[16.7 µM]	0
C[C@@H]1CCCCO[C@H](CN(C)Cc2ccc(C(F)(F)F)cc2)[C@H](C)CN([C@@H](C)CO)C(=O)c2cc(NS(=O)(=O)c3cccs3)ccc2O1	93*	5	·	·	?	11
C[C@@H]1CCCCO[C@@H](CN(C)Cc2ccc(C(F)(F)F)cc2)[C@@H](C)CN([C@@H](C)CO)C(=O)c2cc(NS(=O)(=O)c3ccc(F)cc3)ccc2O1	86*	2	·	-1	18[16.7 µM]	0
CNC(=O)C[C@H]1CC[C@@H]2[C@@H](COc3ccc(NC(=O)Nc4ccc(F)cc4)cc3C(=O)N2C)O1	-7	0	·	-5	19[16.7 µM]	0
SMILES	PAX8 reporter	MLL AF4-AF9 inh	Glyco luc inh	FN deposition inh	HIV Env fusion	EWS-Fli block
C/C=C/c1ccc2c(c1)O[C@@H](CN(C)C(=O)CC)[C@@H](C)CN([C@@H](C)CO)S2(=O)=O	·	-2	·	·	33[16.7 µM]	0
COc1ccc(NC(=O)Nc2cccc3c2O[C@@H](CN(C)C(=O)Nc2ccccc2)[C@@H](C)CN([C@H](C)CO)C3=O)cc1	-27	-4	·	·	·	2
COc1ccc(CCNCc2ccccc2N2CCCC2)cc1	5	1	-1	-1	4	10
Cc1ccc(C(C)C)cc1NC(=O)Nc1ccc([N+](=O)[O-])cc1	62*	10	-13	27	-8	36
CCCNC(=O)Nc1ccc2c(c1)C(=O)N(C)C[C@H](OC)[C@@H](C)CN(C(=O)CC)[C@H](C)CO2	-7	·	·	2	-1[16.7 µM]	-4
O=C(O)c1ccc(CN2C(=O)c3cccc4c([N+](=O)[O-])ccc(c34)C2=O)cc1	·	·	31*	·	·	·
COc1ccc(NC(C)=[N+](C)CCNS(=O)(=O)c2ccc(Cl)cc2)cc1Cl	-4	2	-3	·	i	4
COc1ccccc1OC(C)C(=O)Nc1nc(-c2ccc(S(=O)(=O)N3CCOCC3)cc2)cs1 (stereo not given)	·	·	-4	1	60*	·
COC(=O)C[C@H]1CC[C@H]2[C@@H](COc3ccc(NS(=O)(=O)c4ccccc4Cl)cc3C(=O)N2C)O1	·	0	·	-21	9[16.7 µM]	9
CC(=O)Nc1ccc(S(=O)(=O)N2CCC(C(=O)c3ccc(F)cc3)CC2)cc1	11	2	-4	2	-8	24
CC1(C)C2CCC1(C)C(OCCNCCOC(=O)Nc1ccccc1)C2 (stereo not given)	-17	0	-3	4	69*	9
COc1ccc(S(=O)(=O)N(C)C[C@@H]2OCCCC[C@@H](C)Oc3ccc(NS(C)(=O)=O)cc3C(=O)N([C@@H](C)CO)C[C@H]2C)cc1	5	4	·	·	11[16.7 µM]	-11
C[C@@H]1CCCCO[C@H](CN(C)Cc2ccc(C(F)(F)F)cc2)[C@@H](C)CN([C@@H](C)CO)C(=O)c2cc(NC(=O)Cc3ccccc3)ccc2O1	85*	·	·	·	42[16.7 µM]	-2
COc1ccccc1C(=O)Nc1nc2ccccc2s1	101*	?	-23	6	79*	93*
O=C(C[C@@H]1C[C@H]2c3cc(NC(=O)c4cccnc4)ccc3O[C@H]2[C@@H](CO)O1)NCc1cccnc1	-7	3	·	-9	5[16.7 µM]	-6
C[C@H]1CCn2cc(nn2)COCCNC1=O	·	·	·	-6	·	·
CC(C)NC(=O)N[C@@H]1C[C@@H]2O[C@@H](CO)CC[C@@H]2O[C@@H]1CCc1ccc(-c2ccc(F)cc2)cc1	3	-4	·	·	·	-1
